Experimental data from different studies.
Compare with care: the assays were run in different laboratories.
Target: Cyclin-dependent kinase 15 (CDK15, Homo sapiens, UniProt Q96Q40)

| Compound | read-out | technique | tested at | remaining binding |
| --- | --- | --- | --- | --- |
| C[C@@H]1CN(c2cc(-c3nn(C)c4ccc(OC5(C)CC5)cc34)ncn2)C[C@H](C)O1 | cell-free assay | competition with immobilised ligand | 1 µM | 84% |
| c1cnn2ncc(-c3ccnc(N4CCC45COC5)n3)c2c1 | binding | – | 1 µM | 85% |
| c1cncc(-c2cccc(Nc3nccc(NC4CCCCC4)n3)c2)c1 | binding | competition with immobilised ligand | 10 µM | 76% |
| COc1ccnn2ncc(-c3ccnc(N(C)C)n3)c12 | binding | – | 1 µM | 41% |
| CCN1CCN(Cc2ccc(C(=O)Nc3ccc(C)c(Oc4ccc5c(c4)CC(=O)N5)c3)cc2C(F)(F)F)CC1 | binding | competition with immobilised ligand | 1 µM | 100% |
| CN(C)c1nccc(-c2cnn3ncccc23)n1 | binding | – | 1 µM | 100% |
| O=C(c1ccc(Nc2ncc(Cl)c(-c3ccc(Cl)s3)n2)cc1)N1CCC(N2CCCC2)CC1 | binding | competition with immobilised ligand | 1 µM | 43% |
| O=C(Nc1c[nH]nc1C(=O)NC1CCNCC1)c1cc(F)cc(F)c1 | binding | competition with immobilised ligand | 1 µM | 79% |
| O=C(c1ccc(Nc2ncc(Cl)c(-c3cc4ccccc4s3)n2)cc1)N1CCC(N2CCCC2)CC1 | binding | competition with immobilised ligand | 1 µM | 70% |
| O=C(NCCCC1CCCCC1)c1ccc(CNC(=O)c2cnn(-c3ccccc3)c2C(F)(F)F)cc1 | cell-free assay | competition with immobilised ligand | 0.1 µM | 77% |
| CC1CCCN1c1nccc(-c2cnn3ncccc23)n1 (stereo not shown) | binding | – | 1 µM | 100% |
| O=C(NCCCN1CCOCC1)c1ccc(Nc2ncc(Cl)c(-c3ccc(Cl)s3)n2)cc1 | binding | competition with immobilised ligand | 1 µM | 89% |
| FC(F)(F)Oc1cccc(-c2cnc3ccc(-c4ccncc4)nn23)c1 | cell-free assay | competition with immobilised ligand | 5 µM | 63% |
| CCOC(=O)c1cc2cc(-c3cc(C(=O)NCc4ccc(C(=O)O)cc4)nn3C)ccc2[nH]1 | cell-free assay | competition with immobilised ligand | 0.1 µM | 93% |
| F[C@@H]1CCN(c2nccc(-c3cnn4ncccc34)n2)C1 | binding | – | 1 µM | 100% |
| Cc1nc(Cc2cccc(C(F)(F)F)c2)sc1-c1ccc(C(N)=O)nc1 | cell-free assay | competition with immobilised ligand | 1 µM | 86% |
| CN(CCCC(F)(F)F)c1nccc(-c2cnn3ncccc23)n1 | binding | – | 1 µM | 100% |
| COc1cnc(Nc2cccc(S(N)(=O)=O)c2)nc1N1CCN(c2ccccc2)C(=O)C1 | binding | competition with immobilised ligand | 1 µM | 100% |
| COc1cccc(CNC(=O)c2nc3scc(COCc4ccc(C(=O)O)cc4)c3c(=O)[nH]2)c1 | cell-free assay | competition with immobilised ligand | 1 µM | 97.6% |
| N[C@H]1CCN(c2nccc(-c3cnn4ncccc34)n2)C1 | binding | – | 1 µM | 100% |
| CN(C)CC#Cc1ccc(OCCCc2sc(N3CCc4cccc(C(=O)Nc5nc6ccccc6s5)c4C3)nc2C(=O)O)c(F)c1 | cell-free assay | competition with immobilised ligand | 1 µM | 100% |
| Nc1ncc2c(n1)-c1c([nH]c3ccc(C#CC4CC4)cc13)CCCC2 | binding | competition with immobilised ligand | 1 µM | 96% |
